Tested on: Plasmodium falciparum
Experiment: In vitro antimalarial activity against Plasmodium falciparum.
Type: functional, organism-based
How it was run: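 Method follows earlier published work. Each compound tested in quadruplicate. IC50 derived from fitted concentration–response curves. Artemisinin run as a concurrent control, with n = 20 for the control.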

Compound	IC50 [nM]
COC1(c2ccc(S(C)(=O)=O)cc2)C=CC2(CCCCCC2)OO1 (configuration not stated)	31
COc1ccc(C2(OC)C=CC3(CCC3)OO2)cc1 (configuration not stated)	160
COC1(c2ccc(S(C)(=O)=O)cc2)C=CC2(CCCCC2)OO1 (configuration not stated)	56
COC1(c2ccc(OC(F)(F)F)cc2)C=CC2(CCCCCC2)OO1 (configuration not stated)	61
COC1(c2ccccc2)C=CC2(CCCCCC2)OO1 (configuration not stated)	220
COC1(c2ccc(F)cc2)C=CC2(CCCCCC2)OO1 (configuration not stated)	85
CCc1ccc(C2(OC)C=CC3(CCCCCC3)OO2)cc1 (configuration not stated)	180
COC1(c2ccccc2)C=CC2(CCCC2)OO1 (configuration not stated)	190
COC1(c2ccc([N+](=O)[O-])cc2)C=CC2(CCCCC2)OO1 (configuration not stated)	46
COc1ccc(C2(OC)C=CC3(CCCCCC3)OO2)cc1 (configuration not stated)	210
COC1(c2ccc(SC)cc2)C=CC2(CCCCC2)OO1 (configuration not stated)	160
COC1(c2ccccc2)C=CC2(CCCCC2)OO1 (configuration not stated)	280
CC(C)OC1(c2ccc(Cl)cc2)C=CC2(CCCCCC2)OO1 (configuration not stated)	1100
COC1(c2ccc(Cl)cc2)C=CC2(CCCCC2)OO1 (configuration not stated)	100
CC1(C)C=CC(O)(c2ccccc2)OO1 (configuration not stated)	> 2500
COC1(c2ccc(Cl)cc2)C=CC2(CCCCCC2)OO1 (configuration not stated)	58
COC1(c2ccc(SC)cc2)C=CC2(CCCCCC2)OO1 (configuration not stated)	78
COC1(c2ccc(F)cc2)C=CC2(CCCCC2)OO1 (configuration not stated)	200
COc1ccc(C2(OC)C=CC3(CCCCC3)OO2)cc1 (configuration not stated)	180
COc1cc(C2(OC)C=CC3(CCCCCC3)OO2)cc(OC)c1OC (configuration not stated)	120
COC1(c2ccccc2)C=CC(C)(C)OO1 (configuration not stated)	1100
C[C@@H]1CC[C@H]2[C@@H](C)C(=O)O[C@@H]3O[C@@]4(C)CC[C@@H]1[C@]32OO4 [ARTEMISININ]	8.4
